What was measured:
[1] = 21-day oral dosage in mice ref 22; cited from earlier work
[2] = tested on: TCF/LEF reporter activity; assay: TCF/LEF luciferase reporter assay, COLO-320DM; format: cell-based, human; conditions: 30 h
Procedure, shortened: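 Cells were transfected with TCF reporter vectors (including pTcf7wt-luc), then exposed to test compound for 30 h and luciferase activity was read. Comparison was by Tukey-Kramer test against pTcf7wt-luc-transfected DMSO-treated cells.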

[3] = tested on: TCF/LEF reporter activity; assay: TCF/LEF luciferase reporter assay, L-Wnt3A-stimulated HEK293T; format: cell-based; conditions: 30 h
Procedure, shortened: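 HEK293T cells were transfected with TCF luciferase reporters. Conditioned medium from L or L‐Wnt3A cells, prepared per the ATCC protocol, was added together with test compound, and luciferase was read after 30 h. Comparison was by Tukey-Kramer test against pTcf7wt-luc-transfected DMSO controls.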

[4] = tested on: non-phosphorylated (active) β-catenin; assay: Immunofluorescence staining of active β-catenin in COLO-320DM cells; format: cell-based, human; conditions: 1 μmol/L, 16 h, DMSO 100%
Procedure, shortened: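 Cells were exposed to 1 μmol/L test compound for 16 h, then immunostained with anti-non-phosphorylated β-catenin antibody (D13A1, 1:500) and counterstained with DAPI. Fluorescence images were quantified, and intensity was expressed relative to DMSO-treated cells (100%).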

RKO cells = assay: BrdU assay; format: cell-based, human; conditions: 48 h
Procedure, shortened: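 Cells were kept in DMEM with 10% FBS, treated for 48 h, then assayed for BrdU incorporation. DNA synthesis was compared with DMSO-treated (basal) cells by Tukey-Kramer test. Experiments were repeated at least twice; representative data are shown with standard deviation.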

[5] = tested on: tankyrase, Axin1/2, β-catenin; assay: Western blot analysis of pharmacodynamic biomarkers in COLO-320DM cells; format: cell-based, human; conditions: 16 h
Procedure, shortened: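 Cells cultured in RPMI-1640 with 10% heat-inactivated FBS were treated for 16 h. Whole cell lysates were then analysed by western blot.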

COLO-320DM cells = assay: BrdU assay; format: cell-based, human; conditions: 48 h
Procedure, shortened: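 Cells were grown in RPMI-1640 with 10% heat-inactivated FBS and exposed to test compound for 48 h before BrdU incorporation was measured. Tukey-Kramer comparison was against DMSO-treated cells. Experiments were repeated at least twice; representative results are shown with standard deviation.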

With `COc1ccc(C2(CNC(=O)c3ccc(NC(=O)c4ccco4)cc3)CCOCC2)cc1` [JW55] as the compound, how does the “Body weight and small intestine histology in mice” value [1] read?
Its value is “no body weight alterations or histological changes in the small intestine”.

For `O=C(c1cc(Cc2n[nH]c(=O)c3ccccc23)ccc1F)N1CCN(C(=O)C2CC2)CC1` [olaparib], which TCF/LEF reporter activity [2] is on record?
The TCF/LEF reporter activity was “no effect”.

What about the TCF/LEF luciferase activity [3] of the same compound?
The TCF/LEF luciferase activity was “only marginally inhibited”.

And the “Immunofluorescence intensity of active β-catenin” value [4]?
The value was 106%.

And the “DNA synthesis (BrdU)” value (RKO cells)?
The value was “resistant”.

What about the “DNA synthesis (BrdU) relative to basal level” value (RKO cells; 10 μmol/L) of the same compound?
Its value is “half”.

What about the “Tankyrase, Axin1/2 and β-catenin protein levels (western blot)” value [5] of the same compound?
Its value is “did not affect”.

And the “DNA synthesis (BrdU)” value (COLO-320DM cells; 10 μmol/L)?
The value was “marginally inhibited”.

And the “DNA synthesis (BrdU)” value (COLO-320DM cells; concentrations up to 3 μmol/L)?
The value was “no effects”.

From PMC6272098 (Cancer Science, 2018)
